Assays:
Assay type in all cases: functional
K562 [1] = test: Effect on THBS1 gene expression in human K562 cells assessed as change in mRNA transcript expression at 10 nM after 48 hrs by DNA microarray analysis relative to control
Outline: (§1)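 K562 CML cells (b3a2 Bcr-Abl) kept under standard culture conditions were exposed to 10 nM conjugate and harvested at 6, 12, 24 and 48 h. Untreated controls were harvested at 48 h. Whole-transcript oligonucleotide microarray profiling was done, and changes of at least twofold versus control were scored.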

K562 [2] = test: Effect on TRY6/PRS gene expression in human K562 cells assessed as change in mRNA transcript expression at 10 nM after 48 hrs by DNA microarray analysis relative to control; outline: as §1
K562 [3] = test: Effect on TPK1 gene expression in human K562 cells assessed as change in mRNA transcript expression at 10 nM after 48 hrs by DNA microarray analysis relative to control; outline: as §1
K562 [4] = test: Effect on INPP1 gene expression in human K562 cells assessed as change in mRNA transcript expression at 10 nM after 48 hrs by DNA microarray analysis relative to control
Outline: (§2)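 K562 CML cells (b3a2 Bcr-Abl) in standard ATCC-recommended culture, exposed once to 10 nM conjugate and harvested at 48 h. Untreated controls were also collected at 48 h. Transcripts were profiled on Human Gene 1.0 ST whole-genome oligonucleotide arrays, and each treated level was expressed relative to the untreated control, with a cutoff of at least twofold change.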

K562 [5] = test: Effect on TOMM22 gene expression in human K562 cells assessed as change in mRNA transcript expression at 10 nM after 48 hrs by DNA microarray analysis relative to control; outline: as §1
K562 [6] = test: Effect on NTS gene expression in human K562 cells assessed as change in mRNA transcript expression at 10 nM after 48 hrs by DNA microarray analysis relative to control; outline: as §2
K562 [7] = test: Effect on TRIB3 gene expression in human K562 cells assessed as change in mRNA transcript expression at 10 nM after 48 hrs by DNA microarray analysis relative to control; outline: as §1
K562 [8] = test: Effect on LGALS3BP gene expression in human K562 cells assessed as change in mRNA transcript expression at 10 nM after 48 hrs by DNA microarray analysis relative to control; outline: as §2
K562 [9] = test: Effect on HIST1H2AH gene expression in human K562 cells assessed as change in mRNA transcript expression at 10 nM after 48 hrs by DNA microarray analysis relative to control
Outline: (§3)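 Transcripts were profiled on Affymetrix GeneChip Human Gene 1.0 ST arrays in K562 cells treated at 10 nM. Treated cells were collected at 6, 12, 24 and 48 h; untreated controls were collected at 48 h. Transcripts changed at least twofold versus control were scored.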

K562 [10] = test: Induction of apoptosis in human K562 cells assessed as non-viable necrotic cells at 125 nM after 48 hrs by annexin-V FITC and propidium iodide staining-based FACS analysis
Outline: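 K562 cells were exposed to conjugate in culture medium for 48 h, then stained with annexin V-FITC plus propidium iodide. Cell populations were quantified by flow cytometry.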

K562 [11] = test: Effect on HIST1H4J gene expression in human K562 cells assessed as down-regulation of mRNA transcript expression at 10 nM after 48 hrs by DNA microarray analysis relative to control; outline: as §2
K562 [12] = test: Effect on EXOC6B gene expression in human K562 cells assessed as change in mRNA transcript expression at 10 nM after 48 hrs by DNA microarray analysis relative to control; outline: as §3
K562 [13] = test: Effect on HIST1H1E gene expression in human K562 cells assessed as change in mRNA transcript expression at 10 nM after 48 hrs by DNA microarray analysis relative to control; outline: as §3
K562 [14] = test: Effect on CLGN gene expression in human K562 cells assessed as change in mRNA transcript expression at 10 nM after 48 hrs by DNA microarray analysis relative to control; outline: as §3
K562 [15] = test: Effect on PLCB2 gene expression in human K562 cells assessed as change in mRNA transcript expression at 10 nM after 48 hrs by DNA microarray analysis relative to control; outline: as §2
K562 [16] = test: Effect on GPR56 gene expression in human K562 cells assessed as change in mRNA transcript expression at 10 nM after 48 hrs by DNA microarray analysis relative to control; outline: as §3
K562 [17] = test: Effect on NET1 gene expression in human K562 cells assessed as change in mRNA transcript expression at 10 nM after 48 hrs by DNA microarray analysis relative to control; outline: as §2
K562 [18] = test: Effect on CLCA1 gene expression in human K562 cells assessed as change in mRNA transcript expression at 10 nM after 48 hrs by DNA microarray analysis relative to control; outline: as §3
K562 [19] = test: Effect on HIST2H2A gene expression in human K562 cells assessed as change in mRNA transcript expression at 10 nM after 48 hrs by DNA microarray analysis relative to control; outline: as §2
K562 [20] = test: Effect on CREB3L1 gene expression in human K562 cells assessed as change in mRNA transcript expression at 10 nM after 48 hrs by DNA microarray analysis relative to control; outline: as §3
K562 [21] = test: Effect on EGR1 gene expression in human K562 cells assessed as change in mRNA transcript expression at 10 nM after 48 hrs by DNA microarray analysis relative to control; outline: as §3
K562 [22] = test: Effect on HSPA1A gene expression in human K562 cells assessed as change in mRNA transcript expression at 10 nM after 48 hrs by DNA microarray analysis relative to control; outline: as §2
K562 [23] = test: Effect on SLC7A8 gene expression in human K562 cells assessed as change in mRNA transcript expression at 10 nM after 48 hrs by DNA microarray analysis relative to control; outline: as §2
K562 [24] = test: Effect on HIST1H4B gene expression in human K562 cells assessed as down-regulation of mRNA transcript expression at 10 nM after 48 hrs by DNA microarray analysis relative to control; outline: as §3
K562 [25] = test: Effect on COMMD10 gene expression in human K562 cells assessed as change in mRNA transcript expression at 10 nM after 48 hrs by DNA microarray analysis relative to control; outline: as §3
K562 [26] = test: Effect on FLJ21767 gene expression in human K562 cells assessed as change in mRNA transcript expression at 10 nM after 48 hrs by DNA microarray analysis relative to control; outline: as §3
K562 [27] = test: Effect on HIST2H2B gene expression in human K562 cells assessed as change in mRNA transcript expression at 10 nM after 48 hrs by DNA microarray analysis relative to control; outline: as §2
K562 [28] = test: Effect on HIST2H2AA gene expression in human K562 cells assessed as change in mRNA transcript expression at 10 nM after 48 hrs by DNA microarray analysis relative to control; outline: as §2
K562 [29] = test: Effect on SASH1 gene expression in human K562 cells assessed as change in mRNA transcript expression at 10 nM after 48 hrs by DNA microarray analysis relative to control; outline: as §2

SMILES: CC(=O)Nc1cn(C)c(C(=O)Nc2cn(C)c(C(=O)NCCC(=O)Nc3cn(C)c(C(=O)NCCCC(=O)Nc4cc(C(=O)Nc5cn(C)c(C(=O)Nc6ccc7[nH]c(C(=O)N8CC(CCl)c9c8cc(O)c8ccccc98)cc7c6)n5)n(C)c4)n3)n2)n1 (centres undefined)
- fold change (FC) (K562 [1]): >=2
- fold change (FC) (K562 [2]): >=2
- fold change (FC) (K562 [3]): >=2
- fold change (FC) (K562 [4]): >=2
- fold change (FC) (K562 [5]): >=2
- fold change (FC) (K562 [6]): >=2
- fold change (FC) (K562 [7]): >=2
- fold change (FC) (K562 [8]): >=2
- fold change (FC) (K562 [9]): >=2
- Activity (K562 [10]): 2.07%
- fold change (FC) (K562 [11]): 2.61
- fold change (FC) (K562 [12]): >=2
- fold change (FC) (K562 [13]): >=2
- fold change (FC) (K562 [14]): >=2
- fold change (FC) (K562 [15]): >=2
- fold change (FC) (K562 [16]): >=2
- fold change (FC) (K562 [17]): >=2
- fold change (FC) (K562 [18]): >=2
- fold change (FC) (K562 [19]): >=2
- fold change (FC) (K562 [20]): >=2
- fold change (FC) (K562 [21]): >=2
- fold change (FC) (K562 [22]): >=2
- fold change (FC) (K562 [23]): >=2
- fold change (FC) (K562 [24]): 3.91
- fold change (FC) (K562 [25]): >=2
- fold change (FC) (K562 [26]): >=2
- fold change (FC) (K562 [27]): >=2
- fold change (FC) (K562 [28]): >=2
- fold change (FC) (K562 [29]): >=2
